The values that follow come from ChEMBL document CHEMBL2331226, “Antiproliferative and antiplasmodial dimeric phloroglucinols from Mallotus oppositifolius from the Madagascar Dry Forest (1)” (J Nat Prod, 2013).

Calls of active or inactive are those of the source. No cut-off for these calls is given here.

Assay [1] deals with Plasmodium falciparum. Put plainly: Gametocytocidal antimalarial activity against chloroquine-sensitive Plasmodium falciparum NF54 late gametocyte stage after 72 hrs by alamar blue assay. The class given is functional, organism-based. Particulars: NF54, 72 h. In a few lines:
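Stage V gametocytes came from NF54 cultures kept at 37 °C in 5% O2, 5% CO2 and […]. Asexual stages were cleared with 5% sorbitol for four days from day 9, and gametocytes were purified on day 13 over NycoPrep 1.077. 30,000–50,000 gametocytes per well were incubated with drug for 72 h in low O2. AlamarBlue was then added for 24 h (ex 540/em 585 nm). IC50 from dose-response fit; two independent determinations in duplicate, ± S.E.M.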
(In general: The colour change of resazurin is a common sign of viable cells or microbes.)

The test system of the next assay is A2780. Put plainly: Cytotoxicity against human A2780 cells. The format is functional, cell-based.
Assay [2] has as its system Plasmodium falciparum. Put plainly: Antimalarial activity against chloroquine/mefloquine-resistant Plasmodium falciparum Dd2 intraerythrocytic stage after 72 hrs by SYBR green I dye based assay. As to conditions: for IC50: Plasmodium falciparum, Dd2, 72 h. The format is functional, organism-based.
The test system of assay [3] is Plasmodium falciparum. Put plainly: Cytocidal antimalarial activity against chloroquine/mefloquine-resistant Plasmodium falciparum Dd2 intraerythrocytic stage. The class given is functional. Particulars: read-out: LD50 (the source's name). In a few lines: (§1)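 Killing of intraerythrocytic stages measured by a rapid cytocidal assay, per an earlier report. LD50 values are the mean of three replicate determinations ± S.E.M.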

Assay [4] concerns Plasmodium falciparum. Put plainly: Cytocidal antimalarial activity against drug-sensitive Plasmodium falciparum HB3 intraerythrocytic stage. The class given is functional. Particulars: read-out: LD50 (the source's name). In short, it runs like this: as §1
Assay [5] deals with Plasmodium falciparum. The assay is described as follows: Antimalarial activity against chloroquine-sensitive Plasmodium falciparum NF54 asexual stage after 72 hrs by alamar blue assay. The class given is functional, organism-based. As to conditions: NF54, 72 h.
Assay [6] concerns Plasmodium falciparum. The assay is described as follows: Antimalarial activity against chloroquine-sensitive Plasmodium falciparum NF54 early gametocyte stage assessed as reduction in occurrence of asexual intraerythrocytic stages after 13 days at 0.14 uM by microscopy. The class given is functional, organism-based. In short, it runs like this:
(§2)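 NF54 cultures at 0.75% parasitemia and 1% hematocrit were grown 13 days with or without drug in 24-well plates, humidified, at 37 °C under low oxygen. Plain or drug-supplemented medium was replaced on days 4, 6, 8 and 9-12. On day 13, asexual and sexual parasitaemia were counted on Giemsa-stained smears. Controls were untreated and 0.5% DMSO vehicle. Two independent experiments.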

The subject of assay [7] is Plasmodium falciparum. Put plainly: Antimalarial activity against chloroquine-sensitive Plasmodium falciparum NF54 early gametocyte stage assessed as reduction in occurrence of gametocyte stages after 13 days at 0.14 uM by microscopy. The format is functional, organism-based. In a few lines: as §2
The test system of assay [8] is Plasmodium falciparum. The assay is described as follows: Antimalarial activity against chloroquine-sensitive Plasmodium falciparum NF54 early gametocyte stage assessed as reduction in occurrence of asexual intraerythrocytic stages after 13 days at 0.76 uM by microscopy. The format is functional, organism-based. In short, it runs like this: as §2
Assay [9] relates to Plasmodium falciparum. The assay is described as follows: Antimalarial activity against chloroquine-sensitive Plasmodium falciparum NF54 early gametocyte stage assessed as reduction in occurrence of gametocyte stages after 13 days at 0.76 uM by microscopy. The format is functional. More on the design: scale not given: the % may be the effect or the level left. In a few lines: as §2

The term IC50 denotes the concentration needed to halve the response being measured. Consider `C[C@H]1[C@H](OC(=O)CCC(=O)O)O[C@@H]2O[C@@]3(C)CC[C@H]4[C@H](C)CC[C@@H]1[C@@]24OO3` [ARTESUNATE], for which half-maximal inhibition with Plasmodium falciparum [1] (IC50) was put at 2.3 µM.
Consider `COc1c(CC=C(C)C)c(O)c(C(C)=O)c(O)c1Cc1c(O)c(C(C)=O)c(O)c(CC=C(C)C)c1OC` [MALLOTOJAPONIN C], for which the half-inhibitory concentration (IC50) with A2780 amounted to 1.3 µM; with Plasmodium falciparum [2], 0.14 µM; in the assay on Plasmodium falciparum [1], 3.6 µM; with Plasmodium falciparum [5] it was 0.07 µM. This molecule yielded an IC100 in the assay on Plasmodium falciparum [2] of 39 µM. Moreover, the LC50 with Plasmodium falciparum [3] is 0.8 µM; in the assay on Plasmodium falciparum [4], 0.81 µM. Also, the outcome in the assay on Plasmodium falciparum [6] and with Plasmodium falciparum [7] was Active.
Turning to `COc1c(C)c(O)c(C(C)=O)c(O)c1Cc1c(O)c(C(C)=O)c(O)c(CC=C(C)C)c1OC` [MALLOTOJAPONIN B], the half-maximal inhibitory concentration (IC50) with A2780 was determined as 1.1 µM; in the assay on Plasmodium falciparum [2], 0.75 µM. Also, the IC100 with Plasmodium falciparum [2] is 44 µM. Also, the figures for the LC50 with Plasmodium falciparum [3] and with Plasmodium falciparum [4] were 6.7 µM and 14.6 µM, respectively. The result in the assay on Plasmodium falciparum [8] was Active. The Activity in the assay with Plasmodium falciparum [9] is 80%.
